The nature of series [1]: Ratio for cytotoxicity against camptothecin resistant P388/CPT45 cells to that of parental P388 cells. It is filed as functional, Mus musculus. In short, it runs like this: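 Cytotoxicity after 3-day continuous exposure by tetrazolium dye conversion, read at 450 nm, in camptothecin-resistant P388/CPT45 cells and parental P388 cells; value is IC50 in P388/CPT45 divided by IC50 in P388.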

The target in series [2] is T1, DNA topoisomerase 1 (Homo sapiens) (UniProt P11387).
T1 sequence (whole entry): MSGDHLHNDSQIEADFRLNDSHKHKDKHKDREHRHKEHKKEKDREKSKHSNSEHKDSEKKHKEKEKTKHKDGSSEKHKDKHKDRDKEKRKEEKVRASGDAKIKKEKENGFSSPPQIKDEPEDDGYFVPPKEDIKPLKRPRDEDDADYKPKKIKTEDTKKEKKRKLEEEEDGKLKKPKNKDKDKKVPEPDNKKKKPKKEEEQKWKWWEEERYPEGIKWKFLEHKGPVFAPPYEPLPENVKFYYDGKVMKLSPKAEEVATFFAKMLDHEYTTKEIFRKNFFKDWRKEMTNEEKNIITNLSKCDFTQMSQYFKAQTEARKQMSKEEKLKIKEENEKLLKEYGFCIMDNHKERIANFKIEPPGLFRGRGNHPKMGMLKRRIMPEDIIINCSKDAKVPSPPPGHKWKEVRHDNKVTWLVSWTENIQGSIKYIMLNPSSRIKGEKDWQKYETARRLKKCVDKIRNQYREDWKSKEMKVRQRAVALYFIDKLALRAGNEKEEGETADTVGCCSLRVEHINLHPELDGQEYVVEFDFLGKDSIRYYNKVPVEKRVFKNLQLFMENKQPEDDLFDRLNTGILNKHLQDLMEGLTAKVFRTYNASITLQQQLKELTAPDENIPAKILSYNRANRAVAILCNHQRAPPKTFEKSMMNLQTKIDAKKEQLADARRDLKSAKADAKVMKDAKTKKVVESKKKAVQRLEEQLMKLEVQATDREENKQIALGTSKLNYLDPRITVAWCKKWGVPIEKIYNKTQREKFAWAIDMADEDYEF
The series can be described thus: Ratio of effective concentration for inducing single strand breaks in the DNA substrate by topoisomerase I compared to camptothecin. In short, it runs like this:
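Topoisomerase I-mediated single-strand breaks in DNA substrate assayed by a modified Hsiang protocol; median effective concentration (EC50) for break induction divided by camptothecin EC50 measured in the same experiment.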

For series [3], the system named is P388. The series is described as follows: In vitro cytotoxic concentration against P388 murine leukemia cells was determined. It is filed as functional, cell-based. The settings on record: Mus musculus. In outline:
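P388 murine leukemia cells exposed continuously to compound for 3 days; proliferation measured by soluble tetrazolium/formazan conversion (absorbance 450 nm). IC50 = concentration reducing absorbance to 50% of untreated control cells; reported as mean.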

Series [4] is described as follows: Volume of distribution of compound in plasma was determined at 24 mg/Kg. It is filed as ADME, organism-based. The settings on record: mouse, read-out: Vds.
A short description of series [5]: Half life of compound was determined in plasma of mice at 24 mg/Kg. As to conditions: mouse. It is filed as ADME, organism-based.
Series [6] relates to Mus musculus. The series can be described thus: Inhibitory concentration of compound was determined after intravenous administration in mice after 8 hours of exposure at 24 mg/Kg. It is filed as ADME, organism-based.
Series [7] concerns Mus musculus. The series is described as follows: Area under curve was determined for the compound at 24 mg/Kg. It is filed as ADME, organism-based. The settings on record: in vivo.
A short description of series [8]: Plasma clearance at 24 mg/Kg. It is filed as ADME, organism-based. As to conditions: mouse.
A short description of series [9]: Volume of distribution of compound in plasma was determined at 5 mg/Kg. It is filed as ADME, organism-based. The settings on record: mouse, read-out: Vds.
Series [10] is described as follows: Half life of compound was determined in plasma of mice at 5 mg/Kg. It is filed as ADME, organism-based. The settings on record: mouse.
Series [11] has as its system Mus musculus. The series can be described thus: Area under curve was determined for the compound at 5 mg/Kg. It is filed as ADME, organism-based. As to conditions: in vivo.
In series [12] the test system is Mus musculus. The series is described as follows: Inhibitory concentration of compound was determined after intravenous administration in mice after 8 hours of exposure at 5 mg/Kg. It is filed as ADME, organism-based.
Series [13] can be described thus: Plasma clearance at 5 mg/Kg. It is filed as ADME, organism-based. As to conditions: mouse.

As a reminder, the IC50 is the point on the concentration scale where inhibition reaches its midpoint. Turning to `CN1C(=O)c2c(c3c4cc(F)ccc4n(C4OC(CO)C(O)C(O)C4O)c3c3[nH]c4ccc(F)cc4c23)C1=O` (stereo not given), the results for the Ratio in [1] and in series [2] were above 10.8 and 1, respectively. This compound also yielded an IC50 in [3] of 862 nM.
With `CN1C(=O)c2c(c3c4cc(F)ccc4n(C4OC(CO)C(O)C(O)C4O)c3c3sc4ccc(F)cc4c23)C1=O` (stereo not given), the figures for the Ratio in series [1] and in series [2] were 14.1 and 0.48, respectively. The compound further came in with an IC50 in [3] of 236 nM.
Broadly, the half-life is the time needed for the level to fall by half in the phase considered. Broadly, the clearance is a measure of how efficiently the substance is removed, as volume per time. For the compound `O=C1NC(=O)c2c1c1c3cc(F)ccc3[nH]c1c1c2c2cc(F)ccc2n1C1OC(CO)C(O)C(O)C1O` (stereo not given), the Vd in series [4] came out at 0.1 L/kg. Besides, in series [5], the half-life was 1.6 h. In series [6], this compound returned an IC50 of 860 nM. The compound further had an AUC in series [7] of 0.17 uM hr ml-1. The compound further gave a clearance in series [8] of 3.6 mL/min/kg. Also, the Ratio came to 182.7 in [1] and 0.22 in series [2].
Regarding `O=C1NC(=O)c2c1c1c3cc(F)ccc3sc1c1c2c2cc(F)ccc2n1C1OC(CO)C(O)C(O)C1O` (stereo not given), in [9], the Vd was determined as 1.27 L/kg. Besides, in [10], the half-life was 7.6 h. In series [11], the AUC was found to be 0.068 uM hr ml-1. The IC50 in [12] is 150 nM; in series [3], 10 nM. In series [13], this compound displayed a clearance of 9.33 mL/min/kg. The Ratio in series [1] amounted to 232.5; in [2] it was 0.09.
For `Cn1c2cc(F)c(F)cc2c2c3c(c4c5cc(F)c(F)cc5n(C5OC(CO)C(O)C(O)C5O)c4c21)C(=O)NC3=O` (stereo not given), the Ratio in [1] is above 1; in series [2] it was above 600. Further, the IC50 in series [3] was above 8720 nM.
On the same counts, the results for `O=C1NC(=O)c2c1c1c3ccccc3oc1c1c2c2cc(F)ccc2n1C1OC(CO)C(O)C(O)C1O` (stereo not given) are 13.6, 1.5 and 529 nM.
As to `O=C1NC(=O)c2c1c1c3cc(F)c(F)cc3[nH]c1c1c2c2cc(F)c(F)cc2n1C1OC(CO)C(O)C(O)C1O` (stereo not given), the Ratio worked out at 67.1 in [1] and 0.69 in series [2]. Further, the 50% inhibitory concentration (IC50) in series [3] is 7 nM.
On to `O=C1NC(=O)c2c1c1c3cccc(Cl)c3[nH]c1c1c2c2cccc(Cl)c2n1C1OC(CO)C(O)C(O)C1O` (stereo not given), for which the results for the Ratio in series [1] and in series [2] were 1.26 and above 500, respectively. The midpoint of inhibition in series [3], the IC50, lay at 540 nM.
For `O=C1NC(=O)c2c1c1c3ccc(F)cc3[nH]c1c1c2c2ccccc2n1C1OC(CO)C(O)C(O)C1O` (stereo not given), the Ratio is 11.4 in series [1] and above 200 in [2]. Also, inhibition in series [3] was half-maximal at 98 nM (IC50).
For the compound `O=C1NC(=O)c2c1c1c3cc(F)ccc3[nH]c1c1c2c2ccccc2n1C1OC(CO)C(O)C(O)C1O` (stereo not given), the Ratio in [1] was found to be 31.7; in [2], 1.7. Half-maximal inhibition in series [3] (IC50) required 101 nM.
On the same counts, the results for `O=C1NC(=O)c2c1c1c3ccccc3sc1c1c2c2cc(F)ccc2n1C1OC(CO)C(O)C(O)C1O` (stereo not given) are above 51.3, 2.2 and 155 nM.
For `O=C1NC(=O)c2c1c1c3ccc(F)cc3[nH]c1c1c2c2ccc(F)cc2n1C1OC(CO)C(O)C(O)C1O` (stereo not given), the results for the Ratio in [1] and in series [2] were 8.7 and 2, respectively. In series [3], this compound yielded a half-maximal inhibitory concentration (IC50) of 260 nM.
As to `O=C1c2c(c3c4cc(F)ccc4n(C4OC(CO)C(O)C(O)C4O)c3c3[nH]c4ccc(F)cc4c23)C(=O)N1O` (stereo not given), the figures for the Ratio in [1] and in [2] were 19.6 and 0.08, respectively. The same compound gave a half-maximal inhibitory concentration (IC50) in series [3] of 35 nM.
For the compound `NN1C(=O)c2c(c3c4cc(F)ccc4n(C4OC(CO)C(O)C(O)C4O)c3c3[nH]c4ccc(F)cc4c23)C1=O` (stereo not given), the values for the Ratio in [1] and in [2] were 196.9 and 0.22, respectively. In addition, in series [3], the IC50 came to 20 nM.
On the same counts, the results for `O=C1NC(=O)c2c1c1c3cc(F)ccc3oc1c1c2c2cc(F)ccc2n1C1OC(CO)C(O)C(O)C1O` (stereo not given) are 63.7, 0.27 and 114 nM.
On the same counts, the results for `O=C1NC(=O)c2c1c1c3ccccc3[nH]c1c1c2c2ccc(F)cc2n1C1OC(CO)C(O)C(O)C1O` (stereo not given) are 4.6, 3.1 and 392 nM.
`O=C1NC(=O)c2c1c1c3ccccc3[nH]c1c1c2c2cc(F)ccc2n1C1OC(CO)C(O)C(O)C1O` (stereo not given): the Ratio in [1] was above 9.5; in series [2], 6.6. Besides, the IC50 in series [3] was found to be 1040 nM.

These data come from ChEMBL document CHEMBL1149111, “Design and synthesis of a fluoroindolocarbazole series as selective topoisomerase I active agents. Discovery of water-soluble 3,9-difluoro-12,13-dihydro-13-[6-amino-beta-D-glucopyranosyl]-5H,13H-benzo[b]- thienyl[2,3-a]pyrrolo[3,4-c]carbazole- 5,7(6H)-dione (BMS-251873) with curative antitumor …” (J Med Chem, 2004).
